From ChEMBL document CHEMBL4477204, “Tetrahydroisoquinoline-Derived Urea and 2,5-Diketopiperazine Derivatives as Selective Antagonists of the Transient Receptor Potential Melastatin 8 (TRPM8) Channel Receptor and Antiprostate Cancer Agents” (J Med Chem, 2016)
The source made the active and inactive calls. The calls are words filed in the database; no cut-off is given here.

How the values were obtained:
[1] = target: Transient receptor potential cation channel subfamily V member 4 (Rattus norvegicus, UniProt Q9ERZ8); assay: Antagonist activity at recombinant rat TRPV4 expressed in HEK293 cells assessed as inhibition of 4alphaPDD-induced intracellular calcium accumulation preincubated for 5 mins followed by 4alphaPDD addition by Fluo-4-AM probe-based spectrofluorimetric assay; format: cell-based
How it was run: (§1)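 HEK-293 cells stably expressing the listed TRP channel (human TRPV1; rat TRPM8, TRPA1, TRPV2, TRPV3 or TRPV4) were Fluo-4-AM loaded (4 µM, 1 h, 25 °C) and suspended in Tyrode's buffer pH 7.4. Compound was added 5 min before agonist: icilin 0.25 µM (TRPM8), capsaicin 0.1 µM (TRPV1), AITC 100 µM (TRPA1), LPC 3 µM (TRPV2), thymol 100 µM (TRPV3), 4α-PDD 1 µM (TRPV4). Agonist alone was taken as 100%. IC50 from sigmoidal fit, at least triplicate.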

[2] = test system: LNCaP; assay: Cytotoxicity against human LNCAP cells assessed as inhibition of cell growth at 10 uM after 72 hrs by trypan blue assay; format: functional; settings: for inhibition of growth at 10 µM: read-out: GI
How it was run: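 LNCaP cells were grown in RPMI-1640 with 10% FBS and given a daily dose of compound for 72 h. Cells were then counted in a Burker chamber, with cell number also estimated from dsDNA content at 4 pg DNA/cell. Dead cells were scored with 0.4% trypan blue. Statistics used ANOVA with Bonferroni's test.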

[3] = target: Transient receptor potential cation channel subfamily V member 4 (Rattus norvegicus) (UniProt Q9ERZ8); assay: Antagonist activity at recombinant rat TRPV4 expressed in HEK293 cells assessed as inhibition of 4alphaPDD-induced intracellular calcium accumulation up to 10 uM preincubated for 5 mins followed by 4alphaPDD addition by Fluo-4-AM probe-based spectrofluorimetric assay; format: cell-based; how it was run: as §1
[4] = target: Transient receptor potential cation channel subfamily A member 1 (Rattus norvegicus) (UniProt Q6RI86); assay: Antagonist activity at recombinant rat TRPA1 expressed in HEK293 cells assessed as inhibition of AITC-induced intracellular calcium accumulation up to 10 uM preincubated for 5 mins followed by AITC addition by Fluo-4-AM probe-based spectrofluorimetric assay; format: cell-based; how it was run: as §1
[5] = target: T1, Transient receptor potential cation channel subfamily V member 1 (Homo sapiens, UniProt Q8NER1); assay: Antagonist activity at recombinant human TRPV1 expressed in HEK293 cells assessed as inhibition of capsaicin-induced intracellular calcium accumulation preincubated for 5 mins followed by capsaicin addition by Fluo-4-AM probe-based spectrofluorimetric assay; format: cell-based; how it was run: as §1
[6] = target: T1, Transient receptor potential cation channel subfamily V member 1; assay: Antagonist activity at recombinant human TRPV1 expressed in HEK293 cells assessed as inhibition of capsaicin-induced intracellular calcium accumulation up to 10 uM […] preincubated for 5 mins followed by capsaicin addition by Fluo-4-AM probe-based spectrofluorimetric assay; format: cell-based; how it was run: as §1
[7] = target: T2, Transient receptor potential cation channel subfamily V member 2 (Rattus norvegicus, UniProt Q9WUD2); assay: Antagonist activity at recombinant rat TRPV2 expressed in HEK293 cells assessed as inhibition of LPC-induced intracellular calcium accumulation preincubated for 5 mins followed by LPC addition by Fluo-4-AM probe-based spectrofluorimetric assay; format: cell-based; how it was run: as §1
T2 sequence (Q9WUD2 whole entry): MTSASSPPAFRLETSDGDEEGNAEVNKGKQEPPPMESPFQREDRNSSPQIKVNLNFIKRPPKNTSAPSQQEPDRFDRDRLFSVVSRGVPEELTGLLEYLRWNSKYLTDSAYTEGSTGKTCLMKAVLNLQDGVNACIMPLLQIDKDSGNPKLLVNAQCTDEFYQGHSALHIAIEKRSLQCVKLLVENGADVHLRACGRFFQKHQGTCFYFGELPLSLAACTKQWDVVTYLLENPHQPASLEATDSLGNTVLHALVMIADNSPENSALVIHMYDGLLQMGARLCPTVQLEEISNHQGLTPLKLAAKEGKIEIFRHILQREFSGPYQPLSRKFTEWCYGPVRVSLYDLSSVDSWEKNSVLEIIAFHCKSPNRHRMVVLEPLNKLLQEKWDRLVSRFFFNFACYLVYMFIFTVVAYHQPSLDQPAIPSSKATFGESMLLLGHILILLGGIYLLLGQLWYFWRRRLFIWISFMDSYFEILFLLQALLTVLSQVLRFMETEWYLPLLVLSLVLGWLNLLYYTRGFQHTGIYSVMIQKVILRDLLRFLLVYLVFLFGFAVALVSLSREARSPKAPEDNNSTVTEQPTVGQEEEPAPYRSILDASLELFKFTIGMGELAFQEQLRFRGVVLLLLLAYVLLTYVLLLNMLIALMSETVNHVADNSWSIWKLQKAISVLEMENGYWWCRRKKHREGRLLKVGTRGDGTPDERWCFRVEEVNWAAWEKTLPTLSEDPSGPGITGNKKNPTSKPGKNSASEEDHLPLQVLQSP

[8] = target: Transient receptor potential cation channel subfamily M member 8 (Rattus norvegicus, UniProt Q8R455); assay: Antagonist activity at recombinant rat TRPM8 expressed in HEK293 cells assessed as inhibition of icilin-induced intracellular calcium accumulation preincubated for 5 mins followed by icilin addition by Fluo-4-AM probe-based spectrofluorimetric assay; format: cell-based; how it was run: as §1
[9] = target: T3, Heat sensitive channel TRPV3 (Rattus norvegicus) (UniProt Q4QYD9); assay: Antagonist activity at recombinant rat TRPV3 expressed in HEK293 cells assessed as inhibition of thymol-induced intracellular calcium accumulation up to 10 uM preincubated for 5 mins followed by thymol addition by Fluo-4-AM probe-based spectrofluorimetric assay; format: cell-based; how it was run: as §1
T3 sequence (whole entry): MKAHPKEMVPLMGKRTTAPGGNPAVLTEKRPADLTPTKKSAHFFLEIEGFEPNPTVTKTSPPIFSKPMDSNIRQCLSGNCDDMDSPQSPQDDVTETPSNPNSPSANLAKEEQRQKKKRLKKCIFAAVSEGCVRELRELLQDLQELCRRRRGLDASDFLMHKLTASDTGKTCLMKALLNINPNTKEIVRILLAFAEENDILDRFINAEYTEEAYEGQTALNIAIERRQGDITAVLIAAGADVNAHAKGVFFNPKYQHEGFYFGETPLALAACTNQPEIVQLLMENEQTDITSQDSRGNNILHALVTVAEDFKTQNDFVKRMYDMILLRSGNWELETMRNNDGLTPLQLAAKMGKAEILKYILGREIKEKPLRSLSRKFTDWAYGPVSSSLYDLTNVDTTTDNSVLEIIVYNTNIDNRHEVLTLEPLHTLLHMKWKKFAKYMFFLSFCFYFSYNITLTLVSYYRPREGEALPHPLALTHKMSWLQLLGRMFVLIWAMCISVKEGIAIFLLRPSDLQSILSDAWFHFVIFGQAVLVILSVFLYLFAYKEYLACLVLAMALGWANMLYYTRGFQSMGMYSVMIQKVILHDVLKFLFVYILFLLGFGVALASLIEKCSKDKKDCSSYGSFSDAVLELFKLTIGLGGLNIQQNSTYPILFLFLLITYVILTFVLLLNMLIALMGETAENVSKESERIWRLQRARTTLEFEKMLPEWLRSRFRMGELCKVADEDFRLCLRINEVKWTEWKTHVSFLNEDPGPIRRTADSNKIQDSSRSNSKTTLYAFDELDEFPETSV

Chain of Transient receptor potential cation channel subfamily A member 1 (Rattus norvegicus) (Q6RI86 whole entry): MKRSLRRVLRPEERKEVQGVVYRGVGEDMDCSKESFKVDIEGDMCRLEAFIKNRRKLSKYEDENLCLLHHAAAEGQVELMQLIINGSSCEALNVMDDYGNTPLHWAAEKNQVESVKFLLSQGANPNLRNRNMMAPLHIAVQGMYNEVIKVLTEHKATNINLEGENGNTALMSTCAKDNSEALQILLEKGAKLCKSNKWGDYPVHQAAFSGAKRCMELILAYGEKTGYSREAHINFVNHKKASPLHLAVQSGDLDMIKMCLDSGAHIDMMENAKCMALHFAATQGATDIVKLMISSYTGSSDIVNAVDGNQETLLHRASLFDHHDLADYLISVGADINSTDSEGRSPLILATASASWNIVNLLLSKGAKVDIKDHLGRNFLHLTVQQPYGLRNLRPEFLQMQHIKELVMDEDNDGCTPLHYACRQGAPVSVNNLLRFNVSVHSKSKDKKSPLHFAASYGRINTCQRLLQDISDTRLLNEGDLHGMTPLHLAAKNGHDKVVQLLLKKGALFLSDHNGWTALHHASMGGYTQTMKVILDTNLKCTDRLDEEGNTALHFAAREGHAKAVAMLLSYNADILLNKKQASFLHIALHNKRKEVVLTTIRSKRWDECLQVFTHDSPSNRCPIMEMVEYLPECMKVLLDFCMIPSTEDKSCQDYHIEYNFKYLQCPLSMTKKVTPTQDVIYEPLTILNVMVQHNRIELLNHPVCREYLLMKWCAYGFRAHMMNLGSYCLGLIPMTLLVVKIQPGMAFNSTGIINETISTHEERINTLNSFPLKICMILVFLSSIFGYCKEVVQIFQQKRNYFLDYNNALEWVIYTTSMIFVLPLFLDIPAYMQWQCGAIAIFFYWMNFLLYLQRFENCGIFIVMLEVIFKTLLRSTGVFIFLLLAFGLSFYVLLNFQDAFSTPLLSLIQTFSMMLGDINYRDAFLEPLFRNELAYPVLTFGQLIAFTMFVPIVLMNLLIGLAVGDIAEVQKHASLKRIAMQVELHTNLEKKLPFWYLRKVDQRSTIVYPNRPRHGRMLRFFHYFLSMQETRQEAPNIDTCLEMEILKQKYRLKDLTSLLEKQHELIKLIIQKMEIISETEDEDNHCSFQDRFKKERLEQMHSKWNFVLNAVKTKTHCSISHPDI
Chain of Transient receptor potential cation channel subfamily M member 8 (Q8R455 whole entry): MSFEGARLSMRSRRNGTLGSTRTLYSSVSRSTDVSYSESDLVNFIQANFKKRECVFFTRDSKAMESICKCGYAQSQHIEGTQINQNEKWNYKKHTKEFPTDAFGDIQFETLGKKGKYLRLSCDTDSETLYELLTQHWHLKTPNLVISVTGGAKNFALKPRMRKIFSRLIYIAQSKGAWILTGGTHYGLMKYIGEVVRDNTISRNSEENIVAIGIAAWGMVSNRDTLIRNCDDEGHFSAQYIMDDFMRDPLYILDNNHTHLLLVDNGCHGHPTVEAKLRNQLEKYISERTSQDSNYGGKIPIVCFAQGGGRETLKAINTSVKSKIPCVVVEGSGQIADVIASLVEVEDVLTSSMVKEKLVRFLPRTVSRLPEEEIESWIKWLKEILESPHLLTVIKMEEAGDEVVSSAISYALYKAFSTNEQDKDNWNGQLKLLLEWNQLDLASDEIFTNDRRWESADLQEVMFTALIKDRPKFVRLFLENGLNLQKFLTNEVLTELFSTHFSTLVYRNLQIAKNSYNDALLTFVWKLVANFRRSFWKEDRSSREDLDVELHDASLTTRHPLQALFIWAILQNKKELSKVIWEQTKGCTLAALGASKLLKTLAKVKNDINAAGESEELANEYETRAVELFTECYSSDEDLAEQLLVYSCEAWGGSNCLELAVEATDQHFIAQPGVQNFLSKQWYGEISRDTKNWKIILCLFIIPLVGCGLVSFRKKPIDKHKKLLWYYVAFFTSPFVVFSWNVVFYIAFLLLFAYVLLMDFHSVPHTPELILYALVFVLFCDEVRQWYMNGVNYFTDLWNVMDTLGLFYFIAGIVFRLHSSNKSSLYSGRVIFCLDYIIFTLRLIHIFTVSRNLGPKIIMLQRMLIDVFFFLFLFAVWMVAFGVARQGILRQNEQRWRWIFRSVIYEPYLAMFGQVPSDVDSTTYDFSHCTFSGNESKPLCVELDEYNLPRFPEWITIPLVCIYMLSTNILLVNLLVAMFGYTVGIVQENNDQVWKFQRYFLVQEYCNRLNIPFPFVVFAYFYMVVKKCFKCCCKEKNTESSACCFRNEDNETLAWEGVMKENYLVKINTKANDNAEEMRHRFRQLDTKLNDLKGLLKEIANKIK
Chain of Transient receptor potential cation channel subfamily V member 4 (Rattus norvegicus) (Q9ERZ8 whole entry): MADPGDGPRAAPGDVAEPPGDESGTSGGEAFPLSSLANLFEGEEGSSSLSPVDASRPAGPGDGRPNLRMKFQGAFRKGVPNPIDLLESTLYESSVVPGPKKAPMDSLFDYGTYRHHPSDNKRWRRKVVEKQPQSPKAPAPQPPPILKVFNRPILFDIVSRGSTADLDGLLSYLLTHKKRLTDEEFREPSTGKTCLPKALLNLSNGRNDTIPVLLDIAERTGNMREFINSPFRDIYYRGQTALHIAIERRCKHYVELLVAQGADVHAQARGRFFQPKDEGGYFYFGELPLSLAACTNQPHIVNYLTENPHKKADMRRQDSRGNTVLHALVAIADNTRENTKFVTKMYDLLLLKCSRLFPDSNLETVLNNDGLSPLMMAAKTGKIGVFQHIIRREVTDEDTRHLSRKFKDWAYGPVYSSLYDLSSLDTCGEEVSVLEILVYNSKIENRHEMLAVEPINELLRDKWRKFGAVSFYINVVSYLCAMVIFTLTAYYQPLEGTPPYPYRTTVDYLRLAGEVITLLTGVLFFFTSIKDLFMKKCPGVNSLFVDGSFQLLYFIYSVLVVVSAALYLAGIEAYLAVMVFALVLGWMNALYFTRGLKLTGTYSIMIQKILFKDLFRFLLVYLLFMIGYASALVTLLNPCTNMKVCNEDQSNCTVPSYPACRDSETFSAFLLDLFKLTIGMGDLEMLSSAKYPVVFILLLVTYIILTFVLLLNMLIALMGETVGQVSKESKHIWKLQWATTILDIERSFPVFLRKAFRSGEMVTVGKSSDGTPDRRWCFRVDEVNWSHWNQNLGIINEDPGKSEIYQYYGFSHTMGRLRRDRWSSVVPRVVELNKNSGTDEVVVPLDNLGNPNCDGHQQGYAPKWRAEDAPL
Chain of Transient receptor potential cation channel subfamily V member 4 (Q9ERZ8 whole entry): as above
T1 sequence (Q8NER1 whole entry): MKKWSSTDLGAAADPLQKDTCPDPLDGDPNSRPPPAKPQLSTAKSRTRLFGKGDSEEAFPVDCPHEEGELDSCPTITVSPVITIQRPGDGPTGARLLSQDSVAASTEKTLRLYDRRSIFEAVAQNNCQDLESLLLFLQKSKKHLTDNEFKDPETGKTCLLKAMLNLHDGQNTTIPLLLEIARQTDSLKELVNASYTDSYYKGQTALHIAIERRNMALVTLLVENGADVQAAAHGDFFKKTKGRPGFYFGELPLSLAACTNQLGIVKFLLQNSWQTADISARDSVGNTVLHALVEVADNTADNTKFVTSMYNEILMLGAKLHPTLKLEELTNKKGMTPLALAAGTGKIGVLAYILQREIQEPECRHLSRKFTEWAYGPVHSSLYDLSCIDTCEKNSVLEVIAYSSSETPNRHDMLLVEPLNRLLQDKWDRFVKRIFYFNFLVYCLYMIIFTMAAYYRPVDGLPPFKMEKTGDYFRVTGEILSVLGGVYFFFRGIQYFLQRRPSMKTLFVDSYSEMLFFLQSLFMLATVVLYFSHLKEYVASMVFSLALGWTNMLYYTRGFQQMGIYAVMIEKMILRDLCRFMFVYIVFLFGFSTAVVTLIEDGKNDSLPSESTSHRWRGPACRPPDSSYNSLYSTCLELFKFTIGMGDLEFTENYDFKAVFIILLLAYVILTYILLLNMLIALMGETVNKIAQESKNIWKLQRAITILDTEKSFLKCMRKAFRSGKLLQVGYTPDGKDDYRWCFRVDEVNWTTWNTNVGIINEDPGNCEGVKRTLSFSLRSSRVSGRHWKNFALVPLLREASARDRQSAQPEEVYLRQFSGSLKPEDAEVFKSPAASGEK

IC50 [1] [µM]	inhibition [3]	inhibition [4]	IC50 [5] [µM]	inhibition [6]	IC50 [7] [µM]	IC50 [8] [µM]	inhibition [9]	SMILES	growth inhibition (GI) [2]	inhibition of growth at 10 µM [2] [%]
> 100	inactive	inactive	68.9	inactive	12.4	0.62	inactive	COc1cc(/C=C2\NC(=O)[C@@H]3Cc4c(OC)c(C)c(OC)c(OC)c4[C@@H](c4ccccc4)N3C2=O)c(OC)c(C)c1OC	Active	–
82.6	inactive	inactive	53	inactive	51.9	0.5	inactive	COc1cc2c(cc1OC)[C@H](c1ccccc1)N(C(=O)N1CCc3cc(OC)c(OC)cc3[C@@H]1c1ccccc1)CC2 (racemic)	Active	–
96.2	inactive	inactive	68.5	inactive	94.3	0.072	inactive	COc1cc2c(cc1OC)[C@H](c1ccc(F)cc1)N(C(=O)N1CCc3cc(OC)c(OC)cc3[C@@H]1c1ccc(F)cc1)CC2 (racemic)	–	64.3
81.5	inactive	inactive	49.7	inactive	54.9	0.43	inactive	COc1cc2c(cc1OC)[C@H](c1ccc(Cl)cc1)N(C(=O)N1CCc3cc(OC)c(OC)cc3[C@@H]1c1ccc(Cl)cc1)CC2 (racemic)	–	50.4
